Columns and labels:
Candida albicans [1] = assay: Microbicidal activity against Candida albicans 16820 assessed as log reduction in microbial count at 10 ug/ml using PIPES buffer
[2] = Selectivity index, ratio of MMC for Staphylococcus aureus 502a to hemolytic activity for human erythrocytes
Staphylococcus aureus = assay: Microbicidal activity against Staphylococcus aureus 502a; format: functional
Procedure, shortened: (§1)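 Log-phase organisms (1–2 × 10^6 CFU/ml) were exposed to serially diluted peptide (0.05–10.0 μg/ml final) in 10 mM PIPES, pH 7.4, with 5 mM glucose for 2 h at 37°C. Aliquots were serially diluted 1:10 to 1:10^6 in Trypticase soy or Sabouraud broth and grown 24–48 h at 37°C. MMC was the lowest concentration giving 99.9% viability loss in at least two experiments.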

Candida albicans [3] = assay: Microbicidal activity against Candida albicans 16820; format: functional
Procedure, shortened: as §1

Escherichia coli = assay: Microbicidal activity against Escherichia coli ML35; format: functional
Procedure, shortened: as §1

In the case of `CC[C@H](C)[C@@H]1NC(=O)[C@@H]2CSSC[C@H](NC(=O)[C@H](CCCNC(=N)N)NC(=O)[C@@H]3CSSC[C@H](NC1=O)C(=O)N[C@@H]([C@@H](C)O)C(=O)N[C@@H](CCCNC(=N)N)C(=O)NCC(=O)N[C@@H](Cc1ccccc1)C(=O)N3)C(=O)N[C@@H](CC(C)C)C(=O)N[C@H]1CSSC[C@H](NC(=O)[C@H](C(C)C)NC(=O)CNC(=O)[C@H](CCCNC(=N)N)NC(=O)[C@H](CCCNC(=N)N)NC1=O)C(=O)N[C@@H](CCCNC(=N)N)C(=O)N2`, the FC (Candida albicans [1]) is reported as over 3, the “Selectivity Index” value [2] is reported as 5.5 and the MMC (Staphylococcus aureus) is reported as 1 µg/mL. It also gave an MMC (Candida albicans [3]) of 1 µg/mL and an MMC (Escherichia coli) of 2 µg/mL.
